In assay [1] the target is T1, Peroxisome proliferator-activated receptor alpha (Homo sapiens, UniProt Q07869).
T1 sequence (Q07869 whole entry): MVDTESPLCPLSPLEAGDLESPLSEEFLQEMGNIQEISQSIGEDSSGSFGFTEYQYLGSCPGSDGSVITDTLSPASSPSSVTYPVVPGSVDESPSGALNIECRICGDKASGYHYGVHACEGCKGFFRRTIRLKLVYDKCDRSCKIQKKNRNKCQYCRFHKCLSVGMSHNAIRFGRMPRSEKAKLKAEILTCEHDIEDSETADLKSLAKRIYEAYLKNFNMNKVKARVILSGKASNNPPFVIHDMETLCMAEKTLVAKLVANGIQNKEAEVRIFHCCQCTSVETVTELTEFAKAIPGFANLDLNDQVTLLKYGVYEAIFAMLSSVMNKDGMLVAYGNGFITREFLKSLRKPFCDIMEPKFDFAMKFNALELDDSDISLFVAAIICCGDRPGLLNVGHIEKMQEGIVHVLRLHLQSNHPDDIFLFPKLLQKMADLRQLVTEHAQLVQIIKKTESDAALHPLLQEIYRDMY
Nature of the assay: Agonist activity at PPARalpha receptor expressed in HEK293 cells co-transfected with GAL4 by transactivation assay. It counts as functional, cell-based. Put shortly: (§1)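 GAL4-PPARα chimeric receptor transfected into HEK293 cells; cell-based transactivation (agonist mode). Output is EC50, plus % efficacy relative to the positive control fenofibric acid for PPARα.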

The target of assay [2] is T2, Peroxisome proliferator-activated receptor alpha (Homo sapiens) (UniProt Q07869).
T2 sequence (whole entry): T1 sequence (Q07869 whole entry)
The experiment in a line: Agonist activity at PPARalpha receptor expressed in HEK293 cells co-transfected with GAL4 by transactivation assay relative to […]. It counts as functional, cell-based. Put shortly: as §1

In assay [3] the target is T3, Peroxisome proliferator-activated receptor delta (Homo sapiens, UniProt Q03181).
T3 sequence (Q03181 whole entry): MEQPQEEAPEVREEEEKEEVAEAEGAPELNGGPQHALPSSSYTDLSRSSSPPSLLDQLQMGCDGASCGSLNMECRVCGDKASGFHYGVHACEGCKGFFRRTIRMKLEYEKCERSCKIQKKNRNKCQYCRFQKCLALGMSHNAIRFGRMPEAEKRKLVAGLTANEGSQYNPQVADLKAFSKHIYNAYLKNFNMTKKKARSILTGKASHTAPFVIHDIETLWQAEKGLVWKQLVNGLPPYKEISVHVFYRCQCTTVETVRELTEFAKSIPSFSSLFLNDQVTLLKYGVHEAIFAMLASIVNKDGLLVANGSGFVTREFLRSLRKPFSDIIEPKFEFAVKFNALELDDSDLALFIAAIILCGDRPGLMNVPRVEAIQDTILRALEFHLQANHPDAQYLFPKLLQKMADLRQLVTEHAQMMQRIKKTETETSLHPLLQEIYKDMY
Nature of the assay: Agonist activity at PPARdelta receptor expressed in HEK293 cells co-transfected with GAL4 by transactivation assay. It counts as functional, cell-based.

For assay [4], the target named is T2, Peroxisome proliferator-activated receptor alpha (Homo sapiens). The experiment in a line: (§2) Agonist activity at PPARalpha receptor expressed in HEK293 cells co-transfected with GAL4 at 1 uM by transactivation assay. It counts as functional, cell-based.
Assay [5] concerns the target T4, Peroxisome proliferator-activated receptor gamma (Homo sapiens, UniProt P37231).
T4 sequence (P37231 whole entry): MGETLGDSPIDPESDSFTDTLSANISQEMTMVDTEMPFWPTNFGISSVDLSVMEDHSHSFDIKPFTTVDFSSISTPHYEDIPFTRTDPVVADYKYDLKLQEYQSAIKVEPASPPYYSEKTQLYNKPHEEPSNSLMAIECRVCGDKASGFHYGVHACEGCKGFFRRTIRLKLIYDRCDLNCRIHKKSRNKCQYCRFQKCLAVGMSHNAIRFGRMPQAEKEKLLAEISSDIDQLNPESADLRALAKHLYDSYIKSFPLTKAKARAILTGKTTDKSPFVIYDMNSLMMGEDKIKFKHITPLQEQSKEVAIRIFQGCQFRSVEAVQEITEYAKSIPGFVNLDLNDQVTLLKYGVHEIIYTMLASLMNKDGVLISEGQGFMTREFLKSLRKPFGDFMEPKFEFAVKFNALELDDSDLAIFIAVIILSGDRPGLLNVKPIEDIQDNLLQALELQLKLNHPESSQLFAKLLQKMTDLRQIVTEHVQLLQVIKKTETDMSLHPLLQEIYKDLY

The target in assay [6] is T5, Peroxisome proliferator-activated receptor delta (Homo sapiens) (UniProt Q03181).
T5 sequence (whole entry): T3 sequence (Q03181 whole entry)
Nature of the assay: Agonist activity at PPARdelta receptor expressed in HEK293 cells co-transfected with GAL4 at 1 uM by transactivation assay. It counts as functional, cell-based.

The target of assay [7] is Peroxisome proliferator-activated receptor delta (Homo sapiens) (UniProt Q03181). Nature of the assay: Antagonist activity at PPARdelta co-transfected with GAL4-PPAR fusion protein assessed as inhibition of GW501516-induced response by luciferase reporter gene assay.
Assay [8] addresses T5, Peroxisome proliferator-activated receptor delta (Homo sapiens). Nature of the assay: Agonist activity at PPARdelta receptor expressed in HEK293 cells co-transfected with GAL4 at 10 uM by transactivation assay. Type of assay: functional, cell-based.
Assay [9] concerns the target T6, Peroxisome proliferator-activated receptor gamma (Homo sapiens) (UniProt P37231).
T6 sequence (whole entry): T4 sequence (P37231 whole entry)
Nature of the assay: Agonist activity at PPARgamma receptor expressed in HEK293 cells co-transfected with GAL4 at 10 uM by transactivation assay. Type of assay: functional, cell-based.

Assay [10] concerns the target T2, Peroxisome proliferator-activated receptor alpha (Homo sapiens). Nature of the assay: Agonist activity at PPARalpha receptor expressed in HEK293 cells co-transfected with GAL4 up to 10 uM by transactivation assay. Type of assay: functional, cell-based. In short, it runs like this:
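HEK293 cells transfected with GAL4-PPAR chimeric receptors (PPARα, δ or γ) in a cell-based transactivation assay. Results given as EC50 and % efficacy relative to a subtype positive control: fenofibric acid for PPARα, GW501516 for PPARδ, ciglitazone for PPARγ.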

In assay [11] the target is T4, Peroxisome proliferator-activated receptor gamma. Nature of the assay: Agonist activity at PPARgamma receptor expressed in HEK293 cells co-transfected with GAL4 by transactivation assay.
Assay [12] addresses T1, Peroxisome proliferator-activated receptor alpha. Described as §2. Type of assay: functional, cell-based.
The target in assay [13] is T6, Peroxisome proliferator-activated receptor gamma (Homo sapiens). The experiment in a line: Antagonist activity at PPARgamma co-transfected with GAL4-PPAR fusion protein assessed as inhibition of TIPP703-induced response up to 10 uM by luciferase reporter gene assay. Type of assay: functional. In short, it runs like this: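 Cells expressing GAL4-PPARα or GAL4-PPARγ chimeras were stimulated with the agonist TIPP-703, with or without co-treatment at 0.1, 1 or 10 µM. Antagonism was read as dose-dependent reduction of the induced transactivation signal.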

For assay [14], the target named is T2, Peroxisome proliferator-activated receptor alpha (Homo sapiens). The experiment in a line: Antagonist activity at PPARalpha co-transfected with GAL4-PPAR fusion protein assessed as inhibition of TIPP703-induced response up to 10 uM by luciferase reporter gene assay. It counts as functional. In short, it runs like this: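 Antagonist mode in the GAL4-PPAR chimera system. Cells were stimulated with the agonist TIPP-703, with or without three added test concentrations. Inhibition of the agonist-elicited reporter signal was assessed for dose dependence.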

Assay [15] concerns the target T3, Peroxisome proliferator-activated receptor delta. Nature of the assay: Antagonist activity at PPARdelta co-transfected with GAL4-PPAR fusion protein assessed as inhibition of GW-501516-induced response by luciferase reporter gene assay. Type of assay: functional. A general note: In a reporter assay the amount or activity of a reporter protein is the signal.

For orientation: EC50 means the concentration at which the effect is half-maximal. As usually defined, the IC50 is the concentration that gives 50% inhibition.

Calls of active or inactive are those of the source. No cut-off for these calls is given here.

With `CCCCOc1ccc(-c2cccc(C(=O)O)c2C)cc1CNC(=O)c1ccc(C(F)(F)F)cc1F`, the results for the concentration giving a half-maximal response (EC50) in assay [1] and in assay [3] were 130 nM and 1.6 nM, respectively. This compound showed an Efficacy in [2] of 100%.
Consider `CCCCOc1ccc(-c2ccc(C(=O)O)c(C)c2)cc1CNC(=O)c1ccc(C(F)(F)F)cc1F`, for which the EC50 turned out to be 3000 nM in assay [1] and 45 nM in [3]. Moreover, the Efficacy in assay [2] was found to be 100%.
As for `CCCCOc1ccc(-c2ccc(C(=O)O)cc2C)cc1CNC(=O)c1ccc(C(F)(F)F)cc1F`, the result in assay [4] was inactive. Besides, in assay [5], half-maximal inhibition (IC50) was put at 10 nM.
As for `CCCCOc1ccc(-c2ccc(C(=O)O)o2)cc1CNC(=O)c1ccc(C(F)(F)F)cc1F`, the outcome in [6], in assay [4], in assay [7], in assay [8], in assay [9] and in assay [10] was inactive.
In the case of `CCCCOc1ccc(-c2ccc(C)c(C(=O)O)c2)cc1CNC(=O)c1ccc(C(F)(F)F)cc1F`, the half-maximal effective concentration (EC50) stood at 120 nM in assay [1] and 14 nM in assay [3]. In assay [2], this compound returned an Efficacy of 100%.
As for `CCCCOc1ccc(-c2ccccc2C(=O)O)cc1CNC(=O)c1ccc(C(F)(F)F)cc1F`, the result in assay [6], in assay [4], in assay [7], in [9] and in assay [10] was inactive.
With `CCCCOc1ccc(-c2ccc(C(=O)O)nc2)cc1CNC(=O)c1ccc(C(F)(F)F)cc1F`, the outcome in assay [4] was inactive. The compound also displayed an EC50 in [3] of 400 nM.
On to `CCCCOc1ccc(-c2ccc(C(=O)O)cc2F)cc1CNC(=O)c1ccc(C(F)(F)F)cc1F`, for which, in [4], the result was inactive. Further, the EC50 in assay [3] was found to be 53 nM.
`CCCCOc1ccc(-c2cc(C(=O)O)ccc2C)cc1CNC(=O)c1ccc(C(F)(F)F)cc1F`: the EC50 in assay [1] was 570 nM; in assay [3], 4.9 nM. In addition, the Efficacy in assay [2] stood at 100%.
Take `CCCCOc1ccc(-c2cccc(C(=O)O)c2)cc1CNC(=O)c1ccc(C(F)(F)F)cc1F`: the EC50 was 790 nM in assay [1] and 29 nM in assay [3]. In addition, the Efficacy in [2] was 100%.
With `CCCCOc1ccc(C[C@H](CC)C(=O)O)cc1CNC(=O)c1ccc(C(F)(F)F)cc1F`, the results for the EC50 in [1], in assay [3] and in assay [11] were 240 nM, 0.72 nM and 1400 nM, respectively.
Take `CCCCOc1ccc(-c2ccc(C(=O)O)cn2)cc1CNC(=O)c1ccc(C(F)(F)F)cc1F`: the result in assay [6], in [4], in assay [7], in assay [8], in [9] and in assay [10] was inactive.
Regarding `CCCCOc1ccc(-c2ccc(C(=O)O)cc2)cc1CNC(=O)c1ccc(C(F)(F)F)cc1F`, the EC50 result in assay [12] was “Not Active”; in assay [3] it was 170 nM. Further, the outcome in assay [13], in [9], in assay [14] and in assay [10] was inactive. The IC50 in assay [15] amounted to 68 nM.

Values taken from ChEMBL document CHEMBL1154383, “Novel biphenylcarboxylic acid peroxisome proliferator-activated receptor (PPAR) delta selective antagonists” (Bioorg Med Chem Lett, 2009).
